Source: ChEMBL document CHEMBL1141764, “Pentasaccharide glycosides from the roots of Ipomoea murucoides” (2005)
≈ marks a conversion by molar mass, not a printed value. Calls of active or inactive are those of the source. The rule behind the calls is not given here.

What was measured:
Type in all cases: functional
HCT-15 = assay: Cytotoxicity against human HCT15 cells after 72 hrs; conditions: for EC50: HCT-15, 72 h, read-out: ED50 (the source's name)
How it was run: (§1)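 Cells kept in RPMI with 10% FBS at 37 °C, 5% CO2, humidified. Log-phase cells exposed in triplicate to 1.0-100 µg/mL for 72 h at 37 °C. Cell density read by protein analysis. ED50 (dose giving 50% inhibition of control growth) estimated from semilog plot of concentration (µg/mL) versus percent viable cells.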

[1] = (§2) Cytotoxicity against human UISO-SQC1 cells after 72 hrs; conditions: UISO-SQC1, 72 h, read-out: ED50 (the source's name); how it was run: as §1
OVCAR-5 = assay: Cytotoxicity against human OVCAR5 cells after 72 hrs; conditions: OVCAR-5, 72 h, read-out: ED50 (the source's name); how it was run: as §1
UISO-SQC1 = assay: as §2; how it was run: as §1

Row | SMILES | EC50 (HCT-15) | EC50 [1] | EC50 (OVCAR-5) | Activity (HCT-15) | Activity (UISO-SQC1)
1 | CCCCCCCCCCCC(=O)O[C@H]1[C@H](O[C@@H]2[C@@H](O)[C@H]3OC(=O)CCCCCCCCCC(CCCCC)O[C@@H]4O[C@H](C)[C@@H](O)[C@H](O)[C@H]4OC3O[C@H]2C)O[C@@H](C)[C@H](O[C@@H]2O[C@@H](C)[C@H](OC(=O)C(C)CC)[C@@H](O)[C@H]2O[C@@H]2O[C@H](CO)[C@@H](O)[C@H](O)[C@H]2O)[C@H]1O (stereo not given in full) [MURUCIN 4] | > 20 µg/mL | > 20 µg/mL | > 20 µg/mL | – | –
2 | CCCCCCCCCCCC(=O)O[C@H]1[C@H](O[C@@H]2[C@@H](O)[C@H]3OC(=O)CCCCCCCCCC(CCCCC)O[C@@H]4O[C@H](C)[C@@H](O)[C@H](O)[C@H]4OC3O[C@H]2C)O[C@@H](C)[C@H](O[C@@H]2O[C@@H](C)[C@H](OC(C)=O)[C@@H](O)[C@H]2O[C@@H]2O[C@H](CO)[C@@H](O)[C@H](O)[C@H]2O)[C@H]1O (stereo not given in full) [MURUCIN 1] | – | – | 5 µg/mL (≈ 4.08 µM) | inactive | inactive
3 | CCCCCCCCCCCC(=O)O[C@H]1[C@H](O[C@@H]2[C@@H](O)[C@H]3OC(=O)CCCCCCCCCC(CCCCC)O[C@@H]4O[C@H](C)[C@@H](O)[C@H](O)[C@H]4OC3O[C@H]2C)O[C@@H](C)[C@H](O[C@@H]2O[C@@H](C)[C@H](OC(=O)C(C)C(C)O)[C@@H](O)[C@H]2O[C@@H]2O[C@H](CO)[C@@H](O)[C@H](O)[C@H]2O)[C@H]1O (stereo not given in full) [MURUCIN 5] | > 20 µg/mL | > 20 µg/mL | > 20 µg/mL | – | –
4 | CCCCCCCCCCCC(=O)O[C@H]1[C@H](O[C@@H]2[C@@H](O)[C@H]3OC(=O)CCCCCCCCCC(CCCCC)O[C@@H]4O[C@H](C)[C@@H](O)[C@H](O)[C@H]4OC3O[C@H]2C)O[C@@H](C)[C@H](O[C@@H]2O[C@@H](C)[C@H](OC(=O)CC)[C@@H](O)[C@H]2O[C@@H]2O[C@H](CO)[C@@H](O)[C@H](O)[C@H]2O)[C@H]1O (stereo not given in full) [MURUCIN 2] | > 20 µg/mL | > 20 µg/mL | > 20 µg/mL | – | –
5 | CCCCCCCCCCCC(=O)O[C@H]1[C@H](O[C@@H]2[C@@H](O)[C@H]3OC(=O)CCCCCCCCCC(CCCCC)O[C@@H]4O[C@H](C)[C@@H](O)[C@H](O)[C@H]4OC3O[C@H]2C)O[C@@H](C)[C@H](O[C@@H]2O[C@@H](C)[C@H](OC(=O)CCC)[C@@H](O)[C@H]2O[C@@H]2O[C@H](CO)[C@@H](O)[C@H](O)[C@H]2O)[C@H]1O (stereo not given in full) [MURUCIN 3] | > 20 µg/mL | > 20 µg/mL | > 20 µg/mL | – | –
